Results published in ChEMBL document CHEMBL4257579, “Analogs of penfluridol as chemotherapeutic agents with reduced central nervous system activity” (Bioorg Med Chem Lett, 2018).

Experiments:
Histamine H1 receptor [1] = molecular target: T1, Histamine H1 receptor (Homo sapiens, UniProt P35367); assay: Displacement of [3H]Pyrilamine from human H1 receptor expressed in HEK cells by radioligand binding assay; type: cell-based
Histamine H1 receptor [2] = molecular target: T1, Histamine H1 receptor; assay: Displacement of [3H]Pyrilamine from human H1 receptor expressed in HEK cells by radioligand binding assay relative to control; type: cell-based; parameters: concentration or dose not given beside the values; conditions: concentration not given here
[3] = molecular target: 5-hydroxytryptamine receptor 6 (Homo sapiens, UniProt P50406); assay: Displacement of [3H]LSD from human 5-HT6 receptor expressed in HEK cells by radioligand binding assay; type: cell-based
[4] = molecular target: T2, Sodium-dependent serotonin transporter (Homo sapiens, UniProt P31645); assay: Displacement of [3H]Citalopram from human SERT expressed in HEK cells by radioligand binding assay; type: cell-based
[5] = molecular target: T2, Sodium-dependent serotonin transporter; assay: Displacement of [3H]Citalopram from human SERT expressed in HEK cells by radioligand binding assay relative to control; type: cell-based
[6] = molecular target: 5-hydroxytryptamine receptor 5A (Homo sapiens, UniProt P47898); assay: Displacement of [3H]LSD from human 5-HT5A receptor expressed in Flp-In CHO cells by radioligand binding assay; type: cell-based
Mus musculus [7] = assay: Toxicity in C57BL/6J mouse assessed as decrease in blood urea nitrogen level at 5 mg/kg, ip treated daily for 7 consecutive days measured after 24 hrs post last dose […]; conditions: in vivo
Mus musculus [8] = assay: Toxicity in C57BL/6J mouse assessed as increase in glutamate dehydrogenase level at 5 mg/kg, ip treated daily for 7 consecutive days measured after 24 hrs post last dose […]; type: organism-based; conditions: in vivo
How it was run: (§1)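 Female C57BL6 mice given 5 mg/kg i.p. daily for 7 days; blood taken at sacrifice 24 h after last dose for clinical chemistry panel: electrolytes, minerals, total protein, albumin, globulin, A/G ratio, BUN, ALT, AST, GLDH, cholestasis markers, ALP, bilirubin, amylase, creatine kinase.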

Mus musculus [9] = assay: Toxicity in C57BL/6J mouse assessed as albumin level at 5 mg/kg, ip treated daily for 7 consecutive days measured after 24 hrs post last dose […]; type: organism-based; conditions: in vivo; how it was run: as §1
Mus musculus [10] = assay: Toxicity in C57BL/6J mouse assessed as bilirubin level at 5 mg/kg, ip treated daily for 7 consecutive days measured after 24 hrs post last dose […]; type: organism-based; conditions: in vivo; how it was run: as §1
Mus musculus [11] = assay: Toxicity in C57BL/6J mouse assessed as total protein level at 5 mg/kg, ip treated daily for 7 consecutive days measured after 24 hrs post last dose […]; type: organism-based; conditions: in vivo; how it was run: as §1
Mus musculus [12] = assay: Toxicity in C57BL/6J mouse assessed as effect on liver weight at 5 mg/kg, ip treated daily for 7 consecutive days measured after 24 hrs post last dose; type: organism-based; conditions: in vivo
How it was run: (§2)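 Female C57BL6 mice treated 5 mg/kg i.p. once daily for seven days; killed 24 h after final injection and organs collected and weighed.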

Mus musculus [13] = assay: Toxicity in C57BL/6J mouse assessed as ratio of albumin to globulin level at 5 mg/kg, ip treated daily for 7 consecutive days measured after 24 hrs post last dose […]; type: organism-based; conditions: in vivo; how it was run: as §1
Mus musculus [14] = assay: Toxicity in C57BL/6J mouse assessed as effect on heart weight at 5 mg/kg, ip treated daily for 7 consecutive days measured after 24 hrs post last dose; type: organism-based; conditions: in vivo; how it was run: as §2
Mus musculus [15] = assay: Toxicity in C57BL/6J mouse assessed as effect on lung weight at 5 mg/kg, ip treated daily for 7 consecutive days measured after 24 hrs post last dose; type: organism-based; conditions: in vivo; how it was run: as §2
Mus musculus [16] = assay: Toxicity in C57BL/6J mouse assessed as effect on spleen weight at 5 mg/kg, ip treated daily for 7 consecutive days measured after 24 hrs post last dose; type: organism-based; conditions: in vivo; how it was run: as §2
Mus musculus [17] = assay: Toxicity in C57BL/6J mouse assessed as creatine kinase level at 5 mg/kg, ip treated daily for 7 consecutive days measured after 24 hrs post last dose […]; type: organism-based; conditions: in vivo; how it was run: as §1
Mus musculus [18] = assay: Toxicity in C57BL/6J mouse assessed as alanine aminotransferase level at 5 mg/kg, ip treated daily for 7 consecutive days measured after 24 hrs post last dose […]; type: organism-based; conditions: in vivo; how it was run: as §1
Mus musculus [19] = assay: Toxicity in C57BL/6J mouse assessed as cholestasis level at 5 mg/kg, ip treated daily for 7 consecutive days measured after 24 hrs post last dose […]; type: organism-based; conditions: in vivo; how it was run: as §1
Mus musculus [20] = assay: Toxicity in C57BL/6J mouse assessed as aspartate aminotransferase level at 5 mg/kg, ip treated daily for 7 consecutive days measured after 24 hrs post last dose […]; type: organism-based; conditions: in vivo; how it was run: as §1
[21] = Drug distribution in C57BL/6J mouse adipose tissue at 5 mg/kg, ip treated daily for 7 consecutive days measured after 24 hrs post last dose by LC/MS/MS analysis; type: ADME, organism-based; conditions: in vivo
How it was run: (§3)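 Female C57BL6 mice dosed 5 mg/kg i.p. once daily for seven consecutive days; sacrificed 24 h after last injection, organs stored at −80 °C. Plasma, brain, lungs and adipose tissue analysed by LC-MS/MS for drug concentration (nM); n = 5.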

Mus musculus [22] = assay: Toxicity in C57BL/6J mouse assessed as electrolytes level at 5 mg/kg, ip treated daily for 7 consecutive days measured after 24 hrs post last dose […]; type: organism-based; conditions: in vivo; how it was run: as §1
Mus musculus [23] = assay: Toxicity in C57BL/6J mouse assessed as amylase level at 5 mg/kg, ip treated daily for 7 consecutive days measured after 24 hrs post last dose […]; type: organism-based; conditions: in vivo; how it was run: as §1
Mus musculus [24] = assay: Toxicity in C57BL/6J mouse assessed as reduction in alkaline phosphatase level at 5 mg/kg, ip treated daily for 7 consecutive days measured after 24 hrs post last dose […]; type: organism-based; conditions: in vivo; how it was run: as §1
[25] = Drug distribution in C57BL/6J mouse lung at 5 mg/kg, ip treated daily for 7 consecutive days measured after 24 hrs post last dose by LC/MS/MS analysis; type: ADME, organism-based; conditions: in vivo; how it was run: as §3
[26] = Drug distribution in C57BL/6J mouse brain at 5 mg/kg, ip treated daily for 7 consecutive days measured after 24 hrs post last dose by LC/MS/MS analysis; type: ADME, organism-based; conditions: in vivo; how it was run: as §3
Mus musculus [27] = assay: Toxicity in C57BL/6J mouse assessed as effect on brain weight at 5 mg/kg, ip treated daily for 7 consecutive days measured after 24 hrs post last dose; type: organism-based; conditions: in vivo; how it was run: as §2
Mus musculus [28] = assay: Toxicity in C57BL/6J mouse assessed as effect on kidney weight at 5 mg/kg, ip treated daily for 7 consecutive days measured after 24 hrs post last dose; type: organism-based; conditions: in vivo; how it was run: as §2
Mus musculus [29] = assay: Toxicity in C57BL/6J mouse assessed as globulin level at 5 mg/kg, ip treated daily for 7 consecutive days measured after 24 hrs post last dose […]; type: organism-based; conditions: in vivo; how it was run: as §1
Mus musculus [30] = assay: Toxicity in C57BL/6J mouse assessed as minerals level at 5 mg/kg, ip treated daily for 7 consecutive days measured after 24 hrs post last dose […]; type: organism-based; conditions: in vivo; how it was run: as §1
[31] = molecular target: Alpha-2C adrenergic receptor (Homo sapiens) (UniProt P18825); assay: Displacement of [3H]Rauwolscine from human alpha 2C adrenergic receptor expressed in MDCK cells by radioligand binding assay relative to control; type: cell-based; conditions: concentration not given here
[32] = molecular target: Beta-3 adrenergic receptor (Homo sapiens, UniProt P13945); assay: Displacement of [3H]CGP12177 from human beta 3 adrenergic receptor expressed in HEK293FlpIN cells by radioligand binding assay; type: cell-based
How it was run: (§4)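 Ki values were calculated from the radioligand displacement data.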

[33] = molecular target: Alpha-2B adrenergic receptor (Homo sapiens, UniProt P18089); assay: Displacement of [3H]Rauwolscine from human alpha 2B adrenergic receptor expressed in HEK293T cells by radioligand binding assay; type: cell-based; how it was run: as §4
Chain of Alpha-2B adrenergic receptor (P18089 whole entry): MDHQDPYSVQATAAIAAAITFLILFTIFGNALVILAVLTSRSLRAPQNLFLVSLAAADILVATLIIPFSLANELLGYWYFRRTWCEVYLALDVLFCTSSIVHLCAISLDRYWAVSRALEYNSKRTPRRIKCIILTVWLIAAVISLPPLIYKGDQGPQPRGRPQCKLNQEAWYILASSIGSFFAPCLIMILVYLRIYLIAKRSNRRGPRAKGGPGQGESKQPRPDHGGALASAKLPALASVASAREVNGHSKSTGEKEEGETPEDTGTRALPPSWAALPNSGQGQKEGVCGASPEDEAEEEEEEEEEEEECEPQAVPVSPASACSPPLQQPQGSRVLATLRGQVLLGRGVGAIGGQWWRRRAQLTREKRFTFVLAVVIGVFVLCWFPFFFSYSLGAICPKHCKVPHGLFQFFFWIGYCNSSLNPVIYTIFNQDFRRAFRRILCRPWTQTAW

Chain of 5-hydroxytryptamine receptor 6 (P50406 whole entry): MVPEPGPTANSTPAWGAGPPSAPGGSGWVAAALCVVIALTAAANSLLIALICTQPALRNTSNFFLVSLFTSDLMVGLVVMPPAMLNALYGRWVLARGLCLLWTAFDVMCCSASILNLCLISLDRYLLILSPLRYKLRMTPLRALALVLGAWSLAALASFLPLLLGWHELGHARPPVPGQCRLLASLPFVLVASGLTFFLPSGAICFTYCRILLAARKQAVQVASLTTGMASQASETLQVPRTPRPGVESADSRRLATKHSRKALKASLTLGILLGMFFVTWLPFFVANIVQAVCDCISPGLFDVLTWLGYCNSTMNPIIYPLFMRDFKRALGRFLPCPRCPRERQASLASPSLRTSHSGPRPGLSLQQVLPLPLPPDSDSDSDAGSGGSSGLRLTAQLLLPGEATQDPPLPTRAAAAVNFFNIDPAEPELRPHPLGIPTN
T2 sequence (P31645 whole entry): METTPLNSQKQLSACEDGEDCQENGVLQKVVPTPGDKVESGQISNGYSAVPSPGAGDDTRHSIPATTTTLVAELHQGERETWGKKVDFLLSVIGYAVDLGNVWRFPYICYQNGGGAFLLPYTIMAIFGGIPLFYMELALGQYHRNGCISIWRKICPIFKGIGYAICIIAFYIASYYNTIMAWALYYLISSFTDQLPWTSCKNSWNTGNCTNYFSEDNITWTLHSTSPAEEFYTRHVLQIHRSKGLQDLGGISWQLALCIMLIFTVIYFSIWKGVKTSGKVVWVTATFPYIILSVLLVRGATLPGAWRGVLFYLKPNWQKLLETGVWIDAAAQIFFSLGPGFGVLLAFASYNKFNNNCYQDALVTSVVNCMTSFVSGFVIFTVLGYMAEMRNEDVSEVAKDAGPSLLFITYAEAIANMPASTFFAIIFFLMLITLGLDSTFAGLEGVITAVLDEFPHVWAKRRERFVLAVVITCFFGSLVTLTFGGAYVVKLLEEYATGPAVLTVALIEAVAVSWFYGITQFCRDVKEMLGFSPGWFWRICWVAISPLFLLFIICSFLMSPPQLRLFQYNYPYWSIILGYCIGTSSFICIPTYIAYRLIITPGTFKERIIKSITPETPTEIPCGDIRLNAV
T1 sequence (P35367 whole entry): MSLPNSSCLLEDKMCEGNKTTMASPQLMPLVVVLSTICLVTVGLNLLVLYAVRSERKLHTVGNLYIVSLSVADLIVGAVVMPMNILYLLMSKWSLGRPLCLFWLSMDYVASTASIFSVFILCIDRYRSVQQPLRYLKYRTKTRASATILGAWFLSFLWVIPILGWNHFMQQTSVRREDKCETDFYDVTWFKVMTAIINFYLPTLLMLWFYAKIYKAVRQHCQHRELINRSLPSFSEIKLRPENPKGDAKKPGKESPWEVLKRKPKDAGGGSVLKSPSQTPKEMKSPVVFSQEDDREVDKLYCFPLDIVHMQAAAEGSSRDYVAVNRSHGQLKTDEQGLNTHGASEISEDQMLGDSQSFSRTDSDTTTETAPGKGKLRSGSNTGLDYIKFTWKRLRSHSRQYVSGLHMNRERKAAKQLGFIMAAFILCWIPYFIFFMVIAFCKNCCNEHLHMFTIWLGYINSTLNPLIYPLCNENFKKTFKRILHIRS
Chain of 5-hydroxytryptamine receptor 5A (P47898 whole entry): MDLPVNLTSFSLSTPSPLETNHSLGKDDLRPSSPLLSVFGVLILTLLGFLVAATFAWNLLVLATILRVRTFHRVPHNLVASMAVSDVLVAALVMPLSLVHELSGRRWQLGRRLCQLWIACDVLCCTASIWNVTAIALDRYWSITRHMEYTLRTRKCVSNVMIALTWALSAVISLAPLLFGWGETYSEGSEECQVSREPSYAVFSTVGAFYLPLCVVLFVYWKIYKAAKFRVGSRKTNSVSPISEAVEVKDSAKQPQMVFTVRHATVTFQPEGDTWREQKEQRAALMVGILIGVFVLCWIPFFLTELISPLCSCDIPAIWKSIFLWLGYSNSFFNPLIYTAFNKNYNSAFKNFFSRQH
Chain of Beta-3 adrenergic receptor (P13945 whole entry): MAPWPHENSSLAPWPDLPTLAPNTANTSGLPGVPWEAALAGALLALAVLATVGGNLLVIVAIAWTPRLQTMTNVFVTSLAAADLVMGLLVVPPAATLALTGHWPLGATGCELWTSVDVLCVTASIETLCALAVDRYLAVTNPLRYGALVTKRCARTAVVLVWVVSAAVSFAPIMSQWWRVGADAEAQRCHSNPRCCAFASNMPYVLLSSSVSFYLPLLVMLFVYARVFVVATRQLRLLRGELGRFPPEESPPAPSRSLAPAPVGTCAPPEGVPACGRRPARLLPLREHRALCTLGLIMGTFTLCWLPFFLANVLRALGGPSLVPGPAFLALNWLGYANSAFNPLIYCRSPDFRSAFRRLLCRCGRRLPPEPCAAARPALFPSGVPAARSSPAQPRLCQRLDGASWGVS
Chain of Alpha-2C adrenergic receptor (Homo sapiens) (P18825 whole entry): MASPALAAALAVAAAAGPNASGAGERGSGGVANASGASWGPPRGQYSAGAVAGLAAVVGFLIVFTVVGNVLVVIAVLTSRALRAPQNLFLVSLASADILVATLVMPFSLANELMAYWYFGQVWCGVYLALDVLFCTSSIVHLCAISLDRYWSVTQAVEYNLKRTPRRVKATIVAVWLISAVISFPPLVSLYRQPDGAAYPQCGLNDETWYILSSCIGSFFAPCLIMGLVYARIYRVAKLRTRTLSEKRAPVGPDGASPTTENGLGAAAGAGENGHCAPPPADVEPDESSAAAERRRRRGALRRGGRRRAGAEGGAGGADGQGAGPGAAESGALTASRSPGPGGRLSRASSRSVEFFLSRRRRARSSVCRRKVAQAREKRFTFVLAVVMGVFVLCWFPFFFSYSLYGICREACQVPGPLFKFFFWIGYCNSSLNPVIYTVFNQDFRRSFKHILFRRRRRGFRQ

`OC1(c2ccc(Cl)c(C(F)(F)F)c2)CCN(CCCC=C(c2ccc(F)cc2)c2ccc(F)cc2)CC1` gave a Ki (Histamine H1 receptor [1]; read-out: Ki) of 718 nM and an inhibition (Histamine H1 receptor [2]) of 64.6%.

For `OC1(c2ccc(Cl)c(C(F)(F)F)c2)CCN(CCCC(c2ccccc2)c2ccccc2)CC1`, the Ki [3] was 1690 nM, the Ki [4] was 1180 nM and the “inhibition (INH)” value [5] was 83.7%. For the same compound, the Ki ([6]; cho) was “Not Active”.

In the case of `COc1ccc(N(CCCCN2CCC(O)(c3ccc(Cl)c(C(F)(F)F)c3)CC2)c2ccc(OC)cc2)cc1`, the Activity (Mus musculus [7]) is reported as “Non-Toxic”, the Activity (Mus musculus [8]) is reported as “Non-Toxic” and the Activity (Mus musculus [9]) is reported as “Non-Toxic”. The Activity (Mus musculus [10]) was “Non-Toxic”, the Activity (Mus musculus [11]) was “Non-Toxic” and the Ki [3] was 1400 nM. For the same compound, the Activity (Mus musculus [12]) was “Non-Toxic”, the Ki (Histamine H1 receptor [1]; read-out: Ki) was 7030 nM and the Activity (Mus musculus [13]) was “Non-Toxic”. The Ki [4] was 1310 nM, the Activity (Mus musculus [14]) was “Non-Toxic” and the “inhibition (INH)” value [5] was 94%. The Activity (Mus musculus [15]) was “Non-Toxic”, the Activity (Mus musculus [16]) was “Non-Toxic” and the Ki ([6]; read-out: Ki) was 4970 nM. For the same compound, the Activity (Mus musculus [17]) was “Non-Toxic”, the Activity (Mus musculus [18]) was “Non-Toxic” and the Activity (Mus musculus [19]) was “Non-Toxic”. For the same compound, the Activity (Mus musculus [20]) was “Non-Toxic”, the Drug uptake [21] was “Active” and the Activity (Mus musculus [22]) was “Non-Toxic”. The Activity (Mus musculus [23]) was “Non-Toxic”, the Activity (Mus musculus [24]) was “Non-Toxic” and the Drug uptake [25] was “Active”. The Drug uptake [26] was “Active”, the Activity (Mus musculus [27]) was “Non-Toxic” and the Activity (Mus musculus [28]) was “Non-Toxic”. The Activity (Mus musculus [29]) was “Non-Toxic”, the inhibition (Histamine H1 receptor [2]) was 71.9% and the Activity (Mus musculus [30]) was “Non-Toxic”.

With `OC1(c2ccc(Cl)c(C(F)(F)F)c2)CCN(CCCCCc2ccc(F)cc2)CC1` the Ki (Histamine H1 receptor [1]; read-out: Ki) was 718 nM and the inhibition (Histamine H1 receptor [2]) was 69.2%.

In the case of `OC1(c2ccc(Cl)c(C(F)(F)F)c2)CCN(CCCC(c2ccc(F)cc2)c2ccc(F)cc2)CC1` [PENFLURIDOL], the Activity (Mus musculus [7]) is reported as “Toxic”, the Activity (Mus musculus [8]) is reported as “Toxic” and the inhibition [31] is reported as 100%. For the same compound, the “inhibition (INH)” value [5] was 92.7%, the Ki [32] was 515 nM and the Drug uptake [21] was “Active”. For the same compound, the Ki [33] was 401 nM, the Activity (Mus musculus [24]) was “Toxic” and the Drug uptake [25] was “Active”. The inhibition (Histamine H1 receptor [2]) was 84%.

For `OC1(c2ccc(Cl)c(C(F)(F)F)c2)CCN(CCCN(c2ccc(F)cc2)c2ccc(F)cc2)CC1`, the Ki [3] was 1680 nM, the Ki (Histamine H1 receptor [1]; read-out: Ki) was 814 nM and the Ki [4] was 903 nM. For the same compound, the “inhibition (INH)” value [5] was 82.5% and the inhibition (Histamine H1 receptor [2]) was 88.5%.

In the case of `OC1(c2ccc(Cl)c(C(F)(F)F)c2)CCN(CCCCN(c2ccc(F)cc2)c2ccc(F)cc2)CC1`, the Ki [3] is reported as 1670 nM, the Ki (Histamine H1 receptor [1]) is reported as “Not Active” and the Ki [4] is reported as 10000 nM. The “inhibition (INH)” value [5] was 72.7% and the Ki ([6]; read-out: Ki) was 4150 nM.

For `OC1(c2ccc(Cl)c(C(F)(F)F)c2)CCN(CCCCC(c2ccc(F)cc2)c2ccc(F)cc2)CC1`, the Activity (Mus musculus [7]) was “Non-Toxic”, the Activity (Mus musculus [8]) was “Non-Toxic” and the Activity (Mus musculus [9]) was “Non-Toxic”. For the same compound, the Activity (Mus musculus [10]) was “Non-Toxic”, the Activity (Mus musculus [11]) was “Non-Toxic” and the Ki [3] was 1670 nM. For the same compound, the Activity (Mus musculus [12]) was “Non-Toxic”, the Activity (Mus musculus [13]) was “Non-Toxic” and the Ki [4] was 428 nM. The Activity (Mus musculus [14]) was “Non-Toxic”, the “inhibition (INH)” value [5] was 92.5% and the Activity (Mus musculus [15]) was “Non-Toxic”. For the same compound, the Activity (Mus musculus [16]) was “Non-Toxic”, the Ki ([6]; read-out: Ki) was 894 nM and the Activity (Mus musculus [17]) was “Non-Toxic”. The Activity (Mus musculus [18]) was “Non-Toxic”, the Activity (Mus musculus [19]) was “Non-Toxic” and the Activity (Mus musculus [20]) was “Non-Toxic”. For the same compound, the Drug uptake [21] was “Active”, the Activity (Mus musculus [22]) was “Non-Toxic” and the Activity (Mus musculus [23]) was “Non-Toxic”. For the same compound, the Activity (Mus musculus [24]) was “Non-Toxic”, the Drug uptake [25] was “Active” and the Drug uptake [26] was “Active”. For the same compound, the Activity (Mus musculus [27]) was “Non-Toxic”, the Activity (Mus musculus [28]) was “Non-Toxic” and the Activity (Mus musculus [29]) was “Non-Toxic”. For the same compound, the Activity (Mus musculus [30]) was “Non-Toxic”.
